Measurements reported in ChEMBL document CHEMBL1138194, “Spatial conformation and topography of the tyrosine aromatic ring in substrate recognition by protein tyrosine kinases” (J Med Chem, 2006).

What was measured:
[1] = system: CC(C)[C@H](NC(=O)[C@H](CCC(=O)O)NC(=O)[C@H](CCC(=O)O)NC(=O)[C@]1(NC(=O)[C@H](CCC(=O)O)NC(=O)[C@H](CC(=O)O)NC(=O)[C@H](CC(=O)O)NC(=O)[C@@H](N)CCC(=O)O)CCc2cc(O)ccc2C1)C(=O)O; assay: (§1) Affinity towards tyrosine kinase Syk
Outline: (§2)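 Syk purified from rat spleen (1 unit = 1 pmol phosphate/min to polyGlu4Tyr at 0.1 mg/mL). Kinetic assays at 30 °C in 50 mM Tris/HCl pH 7.5, 5 mM MnCl2, 20 µM [γ33P]ATP, 10 units enzyme, varied peptide substrate. Stopped with 1 N HCl, heated to hydrolyse ATP, Pi removed as phosphomolybdic complex; aqueous phosphopeptide counted by scintillation; Km derived.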

[2] = system: CC(C)[C@H](NC(=O)[C@H](CCC(=O)O)NC(=O)[C@H](CCC(=O)O)NC(=O)[C@@H](NC(=O)[C@H](CCC(=O)O)NC(=O)[C@H](CC(=O)O)NC(=O)[C@H](CC(=O)O)NC(=O)[C@@H](N)CCC(=O)O)[C@@H](C)c1ccc(O)cc1)C(=O)O; assay: as §1; outline: as §2
[3] = system: CC(C)[C@H](NC(=O)[C@H](CCC(=O)O)NC(=O)[C@H](CCC(=O)O)NC(=O)[C@H](Cc1ccc(O)cc1)NC(=O)[C@H](CCC(=O)O)NC(=O)[C@H](CC(=O)O)NC(=O)[C@H](CC(=O)O)NC(=O)[C@@H](N)CCC(=O)O)C(=O)O; assay: as §1; outline: as §2
[4] = system: CC(C)[C@H](NC(=O)[C@H](CCC(=O)O)NC(=O)[C@H](CCC(=O)O)NC(=O)[C@H](Cc1cccc(O)c1)NC(=O)[C@H](CCC(=O)O)NC(=O)[C@H](CC(=O)O)NC(=O)[C@H](CC(=O)O)NC(=O)[C@@H](N)CCC(=O)O)C(=O)O; assay: as §1; outline: as §2
[5] = system: CC(C)[C@H](NC(=O)[C@H](CCC(=O)O)NC(=O)[C@H](CCC(=O)O)NC(=O)[C@]1(NC(=O)[C@H](CCC(=O)O)NC(=O)[C@H](CC(=O)O)NC(=O)[C@H](CC(=O)O)NC(=O)[C@@H](N)CCC(=O)O)Cc2ccc(O)cc2C1)C(=O)O; assay: as §1; outline: as §2
[6] = system: CC(C)[C@H](NC(=O)[C@H](CCC(=O)O)NC(=O)[C@H](CCC(=O)O)NC(=O)[C@H](NC(=O)[C@H](CCC(=O)O)NC(=O)[C@H](CC(=O)O)NC(=O)[C@H](CC(=O)O)NC(=O)[C@@H](N)CCC(=O)O)[C@@H](C)c1ccc(O)cc1)C(=O)O; assay: as §1; outline: as §2
[7] = system: CC(C)[C@H](NC(=O)[C@H](CCC(=O)O)NC(=O)[C@H](CCC(=O)O)NC(=O)[C@H]1Cc2cc(O)ccc2CN1C(=O)[C@H](CCC(=O)O)NC(=O)[C@H](CC(=O)O)NC(=O)[C@H](CC(=O)O)NC(=O)[C@@H](N)CCC(=O)O)C(=O)O; assay: as §1; outline: as §2
[8] = system: CC(C)[C@H](NC(=O)[C@H](CCC(=O)O)NC(=O)[C@H](CCC(=O)O)NC(=O)[C@@H]1Cc2cc(O)ccc2CN1C(=O)[C@H](CCC(=O)O)NC(=O)[C@H](CC(=O)O)NC(=O)[C@H](CC(=O)O)NC(=O)[C@@H](N)CCC(=O)O)C(=O)O; assay: as §1; outline: as §2
[9] = system: CC(C)[C@H](NC(=O)[C@H](CCC(=O)O)NC(=O)[C@H](CCC(=O)O)NC(=O)[C@](C)(Cc1ccc(O)cc1)NC(=O)[C@H](CCC(=O)O)NC(=O)[C@H](CC(=O)O)NC(=O)[C@H](CC(=O)O)NC(=O)[C@@H](N)CCC(=O)O)C(=O)O; assay: as §1; outline: as §2
[10] = system: CC(C)[C@H](NC(=O)[C@H](CCC(=O)O)NC(=O)[C@H](CCC(=O)O)NC(=O)[C@@]1(NC(=O)[C@H](CCC(=O)O)NC(=O)[C@H](CC(=O)O)NC(=O)[C@H](CC(=O)O)NC(=O)[C@@H](N)CCC(=O)O)Cc2ccc(O)cc2C1)C(=O)O; assay: as §1; outline: as §2
[11] = system: CC(C)[C@H](NC(=O)[C@H](CCC(=O)O)NC(=O)[C@H](CCC(=O)O)NC(=O)[C@@]1(NC(=O)[C@H](CCC(=O)O)NC(=O)[C@H](CC(=O)O)NC(=O)[C@H](CC(=O)O)NC(=O)[C@@H](N)CCC(=O)O)CCc2cc(O)ccc2C1)C(=O)O; assay: as §1; outline: as §2

Tyrosine-protein kinase SYK (Homo sapiens) (from UniProt P43405)
Km [1]: 98 µM | Km [2]: 6.5 µM | Km [3]: 3.6 µM | Km [4]: 5.5 µM | Km [5]: 17.3 µM | Km [6]: 63.2 µM | Km [7]: 136 µM | Km [8]: 124 µM | Km [9]: 87.7 µM | Km [10]: 146 µM | Km [11]: 3.6 µM
